Source: ChEMBL document CHEMBL2062436, “Design, synthesis, and antiviral evaluation of purine-β-lactam and purine-aminopropanol hybrids” (J Med Chem, 2012)
The source made the active and inactive calls. The calls are words filed in the database; no cut-off is given here.

Legend:
dengue virus type 2 = test: Antiviral activity against Dengue virus 2 assessed as inhibition of virus-induced cytopathic effect by cell-based assay; format: functional, organism-based
[1] = test system: Human immunodeficiency virus 1; test: Antiviral activity against Human immunodeficiency virus 1 3B infected in MT4 cells by fluorescence analysis; format: functional, organism-based
Hepatitis C virus = test: Antiviral activity against Hepatitis C virus infected in […] cells by luciferase assay; format: functional, organism-based; settings: Hepacivirus hominis
[2] = test system: unidentified influenza virus; test: Antiviral activity against unidentified influenza virus assessed as inhibition of virus-induced cytopathic effect by cell-based assay; format: functional, organism-based
[3] = Selectivity index, ratio of CC50 for host cell to EC50 for Coxsackievirus
Procedure, shortened: (§1)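 SI calculated as CC50/EC50. CC50 is the 50% cytotoxic concentration in host cells. EC50 is the concentration giving 50% inhibition of the virus-reduced signal versus uninfected cell controls.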

Coxsackievirus = test: Antiviral activity against Coxsackievirus assessed as inhibition of virus-induced cytopathic effect by cell-based assay; format: functional, organism-based
Procedure, shortened: (§2)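 EC50 taken as the compound concentration giving 50% inhibition of the virus-reduced cell signal, relative to uninfected cell controls.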

Human orthopneumovirus = test: Antiviral activity against Human respiratory syncytial virus infected in HeLa cells; format: functional, organism-based
[4] = Cytotoxicity against human HepG2 cells by resazurin assay; format: cell-based
[5] = Cytotoxicity against human HeLa cells by luminescence assay; format: cell-based
Chikungunya virus = test: Antiviral activity against Chikungunya virus assessed as inhibition of virus-induced cytopathic effect by cell-based assay; format: functional; procedure, shortened: as §2
[6] = Selectivity index, ratio of CC50 for HepG2 cells to EC50 for Hepatitis B virus; format: toxicity, cell-based; settings: human, read-out: Ratio CC50/EC50
Procedure, shortened: (§3)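 Ratio of CC50 to EC50. CC50 is the 50% cytotoxic concentration. EC50 is the concentration giving 50% inhibition of the virus-reduced signal relative to the uninfected cell control.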

Hepatitis B virus = test: Antiviral activity against Hepatitis B virus infected in HepG2(2.2.15) by PCR analysis; format: functional, organism-based
[7] = Selectivity index, ratio of CC50 for HeLa cells to EC50 for Human respiratory syncytial virus; format: toxicity, cell-based; settings: read-out: Ratio CC50/EC50; procedure, shortened: as §3
[8] = Selectivity index, ratio of CC50 for host cell to EC50 for Chikungunya virus; procedure, shortened: as §1
[9] = Selectivity index, ratio of CC50 for Hel299 cells to EC50 for Cytomegalovirus; format: toxicity, cell-based; settings: human, read-out: Ratio CC50/EC50; procedure, shortened: as §3
Cytomegalovirus = test: Antiviral activity against Cytomegalovirus infected in human Hel299 cells; format: functional, organism-based; settings: Human betaherpesvirus 5, HEL 299
[10] = Cytotoxicity human HEL299 cells by resazurin assay; format: cell-based, HEL 299

Row | SMILES | Activity (dengue virus type 2) | Activity [1] | Activity (Hepatitis C virus) | Activity [2] | Ratio CC50/EC50 [3] | EC50 (Coxsackievirus) [µM] | EC50 (Human orthopneumovirus) [µM] | CC50 [4] [µM] | CC50 [5] [µM] | EC50 (Chikungunya virus) [µM] | selectivity ratio [6] | EC50 (Hepatitis B virus) [µM] | selectivity ratio [7] | Ratio CC50/EC50 [8] | selectivity ratio [9] | EC50 (Cytomegalovirus) [µM] | CC50 [10] [µM]
1 | O=C1[C@@H](Oc2ccccc2)[C@@H](c2ccc(Cl)cc2)N1CCn1cnc2c(NCc3ccccc3)ncnc21 (relative stereo) | inactive | inactive | inactive | inactive |  |  |  |  |  |  |  |  |  |  |  |  | 
2 | CC(C)N1C(=O)[C@H](CCn2cnc3c(OCc4ccccc4)ncnc32)[C@H]1c1ccccc1 (relative stereo) | inactive | inactive | inactive | inactive | 11.55 | 4.17 |  |  |  |  |  |  |  |  |  |  | 
3 | CC(C)N1C(=O)[C@H](CCn2cnc3c(NCc4ccccc4)ncnc32)[C@H]1c1ccccc1 (relative stereo) | inactive | inactive | inactive | inactive |  |  |  |  |  |  |  |  |  |  |  |  | 
4 | OC[C@@H](Oc1ccccc1)[C@H](NCCn1cnc2c(NCc3ccccc3)ncnc21)c1ccc(Cl)cc1 (relative stereo) | inactive | inactive | inactive | inactive |  |  | 1.92 | 31.9 | 8.23 | 11.5 | 9.19 | 3.47 | 4.29 | 6.19 |  |  | 
5 | CC(C)N[C@H](c1ccccc1)[C@H](CO)CCn1cnc2c(NCc3ccccc3)ncnc21 (relative stereo) | inactive | inactive | inactive | inactive |  |  |  |  |  |  |  |  |  |  |  |  | 
6 | O=C1[C@@H](Oc2ccccc2)[C@@H](c2ccccc2)N1CCCn1cnc2c(OCc3ccccc3)ncnc21 (relative stereo) | inactive | inactive | inactive | inactive | >34.05 | 2.94 |  |  |  |  |  |  |  |  | 4.13 | 17.2 | 70.8
7 | O=C1[C@@H](OCc2ccccc2)[C@@H](c2ccc(Cl)cc2Cl)N1CCCn1cnc2c(NCc3ccccc3)ncnc21 (relative stereo) | inactive | inactive | inactive | inactive |  |  | 2.24 |  | 40.1 |  |  |  | 17.9 |  |  |  | 
8 | O=C1[C@@H](Oc2ccccc2)[C@@H](c2ccccc2)N1CCCn1cnc2c(NCc3ccccc3)ncnc21 (relative stereo) | inactive | inactive | inactive | inactive | >28.09 | 3.56 | 8.05 |  | 46.6 | 17.1 |  |  | 5.79 | >5.75 |  |  | 
9 | CO[C@H](CO)[C@H](NCCCn1cnc2c(NCc3ccccc3)ncnc21)c1ccc(C(C)C)cc1 (relative stereo) | inactive | inactive | inactive | inactive |  |  |  |  |  |  |  |  |  |  |  |  | 
10 | OC[C@@H](OCc1ccccc1)[C@H](NCCCn1cnc2c(NCc3ccccc3)ncnc21)c1ccc(Cl)cc1Cl (relative stereo) | inactive | inactive | inactive | inactive |  |  |  |  |  |  |  |  |  |  |  |  | 
11 | CO[C@@H]1C(=O)N(CCCn2cnc3c(NCc4ccccc4)ncnc32)[C@@H]1c1ccc(C(C)C)cc1 (relative stereo) | inactive | inactive | inactive | inactive |  |  |  |  |  |  |  |  |  |  |  |  | 
12 | O=C1[C@H](CCn2cnc3c(OCc4ccccc4)ncnc32)[C@@H](c2ccccc2)N1Cc1ccccc1 | inactive | inactive | inactive | inactive |  |  |  |  |  |  |  |  |  |  |  |  | 
13 | CC(C)N[C@H](c1ccccc1F)[C@H](CO)CCCn1cnc2c(NCc3ccccc3)ncnc21 (relative stereo) | inactive | inactive | inactive | inactive |  |  | 23.6 |  | > 100 |  |  |  | > 4.25 |  |  |  | 
14 | COc1ccccc1[C@@H]1[C@H](Oc2ccccc2)C(=O)N1CCn1cnc2c(NCc3ccccc3)ncnc21 (relative stereo) | inactive | inactive | inactive | inactive |  |  |  |  |  | 13 |  |  |  | 4.53 |  |  | 
15 | CCCN[C@H](c1ccccc1)[C@H](CO)CCCn1cnc2c(NCc3ccccc3)ncnc21 (relative stereo) | inactive | inactive | inactive | inactive |  |  |  |  |  |  |  |  |  |  |  |  | 
16 | O=C1[C@@H](Oc2ccccc2)[C@@H](c2ccccc2)N1CCn1cnc2c(NCc3ccccc3)ncnc21 (relative stereo) | inactive | inactive | inactive | inactive |  |  |  |  |  |  |  |  |  |  |  |  | 
17 | O=C1[C@@H](OCc2ccccc2)[C@@H](c2ccccc2)N1CCn1cnc2c(NCc3ccccc3)ncnc21 (relative stereo) | inactive | inactive | inactive | inactive |  |  |  | > 50 |  |  | 4.52 | 11.1 |  |  |  |  | 
18 | OC[C@@H](Oc1ccccc1)[C@H](NCCCn1cnc2c(NCc3ccccc3)ncnc21)c1ccccc1 (relative stereo) | inactive | inactive | inactive | inactive |  |  |  |  |  |  |  |  |  |  |  |  | 
19 | CC(C)N1C(=O)[C@H](CCCn2cnc3c(NCc4ccccc4)ncnc32)[C@H]1c1ccccc1F (relative stereo) | inactive | inactive | inactive | inactive |  |  | 7.79 |  | 75.6 |  |  |  | 9.71 |  |  |  | 
20 | CCCN1C(=O)[C@H](CCCn2cnc3c(NCc4ccccc4)ncnc32)[C@H]1c1ccccc1 (relative stereo) | inactive | inactive | inactive | inactive | 17.11 | 2.77 |  |  |  |  |  |  |  |  | 4.29 | 7.16 | 30.7
